Active and inactive are the calls of the source. The rule behind the calls is not given here.
Tests used:
[1] = Selectivity index, ratio of IC50 for equine serum BuChE to IC50 for electric eel Ache
Summary of the method: (§1)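 Ellman method. Equine serum BuChE 0.06 U/mL (for ratio lines, electric eel AChE 0.22 U/mL) in 1 M potassium phosphate buffer. Enzyme stood 5 min with compound before 0.01 M DTNB was added, with butyrylthiocholine iodide as substrate (acetylthiocholine for AChE). Compound range 0.01–100 µM final. IC50 as mean ± SD of three independent experiments. SI = IC50 BuChE / IC50 AChE.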

[2] = target: T1, Amyloid-beta precursor protein (Homo sapiens, UniProt P05067); test: Inhibition of HFIP-pretreated self-induced amyloid beta (1 to 42) (unknown origin) aggregation at 50 uM measured after 48 hrs by ThT fluorescence assay relative to control
T1 sequence (P05067 whole entry): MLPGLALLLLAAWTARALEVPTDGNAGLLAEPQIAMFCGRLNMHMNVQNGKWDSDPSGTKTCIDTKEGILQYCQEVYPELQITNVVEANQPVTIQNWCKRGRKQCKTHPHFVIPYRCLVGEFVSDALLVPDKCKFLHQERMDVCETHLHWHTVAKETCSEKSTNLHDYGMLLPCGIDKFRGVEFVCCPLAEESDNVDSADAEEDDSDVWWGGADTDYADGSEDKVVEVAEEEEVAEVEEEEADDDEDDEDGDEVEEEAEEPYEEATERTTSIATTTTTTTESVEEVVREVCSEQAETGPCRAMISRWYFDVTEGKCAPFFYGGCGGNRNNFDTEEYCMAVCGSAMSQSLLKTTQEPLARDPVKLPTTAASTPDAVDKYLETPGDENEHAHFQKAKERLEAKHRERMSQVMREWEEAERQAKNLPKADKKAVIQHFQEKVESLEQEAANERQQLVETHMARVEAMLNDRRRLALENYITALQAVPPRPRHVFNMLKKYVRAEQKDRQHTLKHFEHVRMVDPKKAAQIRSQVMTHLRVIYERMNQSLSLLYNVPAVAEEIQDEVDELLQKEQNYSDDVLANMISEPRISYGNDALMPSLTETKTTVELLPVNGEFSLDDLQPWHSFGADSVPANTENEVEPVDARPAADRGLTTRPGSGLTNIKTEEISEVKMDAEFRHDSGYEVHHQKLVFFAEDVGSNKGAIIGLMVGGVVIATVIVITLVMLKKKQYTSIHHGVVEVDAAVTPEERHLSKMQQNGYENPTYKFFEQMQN
Summary of the method: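 Aβ1-42 pretreated with HFIP (8 mg/ml), dried under nitrogen, 5 mM stock in DMSO. Diluted in 50 mM phosphate buffer pH 7.4 to 100 µM final and incubated with or without 50 µM compound for 48 h at 37 °C. Diluted with glycine-NaOH 50 mM pH 8.0, then ThT fluorescence read. Buffer blanks included. Mean ± SD of three experiments.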

[3] = Antioxidant activity assessed as DPPH radical scavenging activity at 50 uM preincubated for 5 mins followed by DPPH addition and measured after 30 mins by ultraviolet spectrophotometric analysis relative to control; assay type: functional
Summary of the method: (§2)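 DPPH (0.1 mM) in methanol. Test compound was added and held 5 min before DPPH, then 30 min incubation. Absorbance read at 517 nm. Scavenging % = (A1−A2)/A1×100, with A1 the control absorbance and A2 the compound absorbance. Run in triplicate in 96-well plates.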

[4] = target: Acetylcholinesterase (Electrophorus electricus, UniProt O42275); test: Inhibition of electric eel Ache using acetylthiocholine iodide as substrate preincubated for 5 mins followed by substrate addition and measured after 5 mins by Ellman method
Chain of Acetylcholinesterase (O42275 whole entry): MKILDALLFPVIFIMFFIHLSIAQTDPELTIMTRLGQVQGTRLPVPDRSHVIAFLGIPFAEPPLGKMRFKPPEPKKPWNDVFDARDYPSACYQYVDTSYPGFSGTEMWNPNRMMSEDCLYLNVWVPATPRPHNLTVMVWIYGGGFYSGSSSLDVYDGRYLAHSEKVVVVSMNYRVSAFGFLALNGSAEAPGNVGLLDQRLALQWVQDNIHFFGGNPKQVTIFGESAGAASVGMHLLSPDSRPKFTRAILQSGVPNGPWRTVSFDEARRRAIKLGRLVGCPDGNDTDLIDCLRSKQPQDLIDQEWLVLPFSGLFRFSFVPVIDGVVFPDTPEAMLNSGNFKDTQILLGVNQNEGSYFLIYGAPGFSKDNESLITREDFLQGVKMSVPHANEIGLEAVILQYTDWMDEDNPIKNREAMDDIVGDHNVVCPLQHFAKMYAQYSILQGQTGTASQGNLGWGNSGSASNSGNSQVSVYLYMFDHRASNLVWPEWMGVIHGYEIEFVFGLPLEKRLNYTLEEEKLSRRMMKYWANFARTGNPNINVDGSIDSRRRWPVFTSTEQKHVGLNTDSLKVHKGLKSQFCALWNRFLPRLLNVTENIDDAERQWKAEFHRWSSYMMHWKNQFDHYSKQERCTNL

[5] = Antioxidant activity assessed as trolox equivalent of AAPH-induced radical scavenging activity at 100 uM preincubated for 15 mins followed by AAPH addition and measured at 1 minute interval for 80 mins by ORAC-FL assay; assay type: functional
Summary of the method: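 ORAC-FL in 75 mM phosphate buffer, pH 7.4. Fluorescein 70 nM final was preincubated with the antioxidant 15 min at 37 °C, then AAPH 12 mM final was added. Fluorescence read every minute for 80 min (ex 485/em 520 nm). Net AUC = AUC sample minus AUC blank. Trolox calibration 1–8 µM gave Trolox equivalents. At least three independent runs, each in triplicate.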

[6] = target: Cholinesterase (Equus caballus, UniProt P81908); test: Inhibition of equine serum BuChE using butyrylthiocholine iodide as substrate preincubated for 5 mins followed by substrate addition and measured after 5 mins by Ellman method; summary of the method: as §1
Chain of Cholinesterase (P81908 whole entry): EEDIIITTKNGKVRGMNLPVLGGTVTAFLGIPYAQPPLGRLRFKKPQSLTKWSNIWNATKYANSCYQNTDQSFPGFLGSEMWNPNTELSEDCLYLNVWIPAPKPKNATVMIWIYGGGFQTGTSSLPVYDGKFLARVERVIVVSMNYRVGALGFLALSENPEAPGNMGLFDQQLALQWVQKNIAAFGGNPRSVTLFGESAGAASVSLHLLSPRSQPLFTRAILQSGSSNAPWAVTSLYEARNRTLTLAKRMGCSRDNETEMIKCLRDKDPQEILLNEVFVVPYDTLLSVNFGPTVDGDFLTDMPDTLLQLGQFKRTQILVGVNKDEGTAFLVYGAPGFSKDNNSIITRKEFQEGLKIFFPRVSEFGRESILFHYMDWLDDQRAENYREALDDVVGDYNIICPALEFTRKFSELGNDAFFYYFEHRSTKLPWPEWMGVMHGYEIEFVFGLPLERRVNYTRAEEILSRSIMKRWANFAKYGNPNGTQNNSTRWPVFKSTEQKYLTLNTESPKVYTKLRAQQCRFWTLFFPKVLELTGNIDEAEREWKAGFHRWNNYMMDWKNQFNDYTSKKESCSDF

[7] = target: T1, Amyloid-beta precursor protein; conditions: 25 uM
[8] = Antioxidant activity assessed as DPPH radical scavenging activity at 10 uM preincubated for 5 mins followed by DPPH addition and measured after 30 mins by ultraviolet spectrophotometric analysis relative to control; assay type: functional; summary of the method: as §2
[9] = Antioxidant activity assessed as DPPH radical scavenging activity at 100 uM preincubated for 5 mins followed by DPPH addition and measured after 30 mins by ultraviolet spectrophotometric analysis relative to control; assay type: functional; summary of the method: as §2
[10] = target: T1, Amyloid-beta precursor protein; test: Inhibition of self-induced amyloid beta (1 to 42) (unknown origin) aggregation at 100 uM measured after 48 hrs by ThT fluorescence assay relative to control
Summary of the method: (§3)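 Aβ1-42 is pretreated with HFIP (8 mg/ml) and dried to a film under nitrogen. The film is dissolved in DMSO to a 5 mM stock. This is diluted in 50 mM phosphate buffer, pH 7.4, to 100 µM final peptide, with or without compound, and incubated at 37 °C for 48 h. Samples are then diluted with 50 mM glycine-NaOH, pH 8.0, and fibrils quantified by ThT fluorescence. Blanks without Aβ are subtracted. Values are means ± SD of three experiments.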

[11] = target: T1, Amyloid-beta precursor protein; test: Inhibition of self-induced amyloid beta (1 to 42) (unknown origin) aggregation at 12.5 uM measured after 48 hrs by ThT fluorescence assay relative to control; summary of the method: as §3
[12] = target: T1, Amyloid-beta precursor protein; test: Inhibition of self-induced amyloid beta (1 to 42) (unknown origin) aggregation at 50 uM for 48 hrs by TEM analysis
Summary of the method: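 Aβ1-42 in 50 mM phosphate buffer, pH 7.4, is incubated with or without compound at 37 °C for 48 h, with a curcumin co-incubation and a 0 h sample as comparisons. 10 µL aliquots are applied to carbon grids for 1 min at room temperature, washed with water and negatively stained with sodium phosphotungstate for 1 min. Fibrils are then imaged by transmission electron microscopy.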

[13] = target: T1, Amyloid-beta precursor protein; test: Inhibition of self-induced amyloid beta (1 to 42) (unknown origin) aggregation at 75 uM measured after 48 hrs by ThT fluorescence assay relative to control; summary of the method: as §3
[14] = target: T1, Amyloid-beta precursor protein; test: Inhibition of self-induced amyloid beta (1 to 42) (unknown origin) aggregation measured after 48 hrs by ThT fluorescence assay; summary of the method: as §3
[15] = target: T1, Amyloid-beta precursor protein; test: Inhibition of self-induced amyloid beta (1 to 42) (unknown origin) aggregation at 25 uM measured after 48 hrs by ThT fluorescence assay relative to control; summary of the method: as §3
[16] = target: T1, Amyloid-beta precursor protein; test: Disaggregation of self-induced amyloid beta (1 to 42) (unknown origin) preformed fibrils measured after 24 hrs by ThT fluorescence assay relative to control
Summary of the method: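 HFIP-pretreated Aβ1-42, DMSO stock, diluted in 50 mM phosphate buffer pH 7.4 (100 µM final). Incubated 48 h at 37 °C to form fibrils, then compound or buffer added and held 24 h at 37 °C. Diluted to 200 µl with glycine-NaOH 50 mM pH 8.0, then ThT fluorescence read. Peptide-free buffer blanks with and without compound. Triplicates.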

COc1ccc(-c2cc(-c3cccc4ccccc34)nc3nncn23)cc1OC
Ratio IC50 [1]: > 33.4 | inhibition [2]: 36.6% | Activity [3]: 27.9% | IC50 [4]: 3000 nM | Activity (umolequiv/umol) [5]: 0.234 | IC50 [6]: > 100000 nM

COc1ccc(C2C=C(c3cccc4ccccc34)Nc3nncn32)cc1 (stereo not drawn)
Ratio IC50 [1]: 17.4 | inhibition [2]: 31.2% | Activity [3]: 35% | IC50 [4]: 8.6 nM | Activity (umolequiv/umol) [5]: 0.446 | IC50 [6]: 150 nM

Clc1ccc(C2C=C(c3cccc4ccccc34)Nc3nncn32)cc1 (stereo not drawn)
Ratio IC50 [1]: 2.42 | inhibition [2]: inactive | Activity [3]: 19.2% | IC50 [4]: 371 nM | Activity (umolequiv/umol) [5]: 0.268 | IC50 [6]: 900 nM

COc1cc(/C=C/C(=O)CC(=O)/C=C/c2ccc(O)c(OC)c2)ccc1O
inhibition [7]: Active

Clc1ccccc1C1C=C(c2cccc3ccccc23)Nc2nncn21 (stereo not drawn)
Ratio IC50 [1]: 1.03 | inhibition [2]: 40.4% | Activity [3]: 15.5% | IC50 [4]: 74 nM | Activity (umolequiv/umol) [5]: 0.39 | IC50 [6]: 76 nM

O=C(O)c1cc(O)c(O)c(O)c1
Activity [8]: 66% | Activity [9]: 95.3%

Fc1ccc(C2C=C(c3cccc4ccccc34)Nc3nncn32)cc1 (stereo not drawn)
inhibition [10]: 95.4% | Ratio IC50 [1]: 19.7 | inhibition [11]: 70.4% | inhibition [2]: 85.5% | inhibition [12]: Active | inhibition [13]: 87.5% | Activity [3]: 36.2% | IC50 [14]: 3870 nM | IC50 [4]: 1910 nM | inhibition [15]: 82.4% | Activity (umolequiv/umol) [5]: 0.347 | Activity [16]: 62.6% | IC50 [6]: 39000 nM

c1coc(-c2cc(-c3cccc4ccccc34)nc3nncn23)c1
Ratio IC50 [1]: 37.7 | inhibition [2]: 12.1% | Activity [3]: 20.4% | IC50 [4]: 14 nM | Activity (umolequiv/umol) [5]: 0.101 | IC50 [6]: 528 nM

O=[N+]([O-])c1cccc(C2C=C(c3cccc4ccccc34)Nc3nncn32)c1 (stereo not drawn)
inhibition [10]: 91.4% | inhibition [11]: 42% | inhibition [2]: 72.8% | inhibition [12]: Active | inhibition [13]: 85.8% | Activity [3]: 33% | IC50 [14]: 17400 nM | IC50 [4]: > 100000 nM | inhibition [15]: 59.3% | Activity (umolequiv/umol) [5]: 0.508 | Activity [16]: 58.8% | IC50 [6]: > 100000 nM

c1ccc(-c2cc(-c3cccc4ccccc34)nc3nncn23)cc1
Ratio IC50 [1]: > 168 | inhibition [2]: inactive | Activity [3]: 18.8% | IC50 [4]: 597 nM | Activity (umolequiv/umol) [5]: 0.301 | IC50 [6]: > 100000 nM

CN(C)c1ccc(-c2cc(-c3cccc4ccccc34)nc3nncn23)cc1
Ratio IC50 [1]: 166 | inhibition [2]: 43.1% | Activity [3]: 21.3% | IC50 [4]: 126 nM | Activity (umolequiv/umol) [5]: 0.171 | Activity [16]: 54.5% | IC50 [6]: 20900 nM

COc1ccc(OC)c(C2C=C(c3cccc4ccccc34)Nc3nncn32)c1 (stereo not drawn)
Ratio IC50 [1]: > 160 | inhibition [2]: 42.1% | Activity [3]: 53.8% | IC50 [4]: 602 nM | Activity (umolequiv/umol) [5]: 0.472 | Activity [16]: 47.9% | IC50 [6]: > 100000 nM

— ChEMBL document CHEMBL4387749, “Naphthalene-triazolopyrimidine hybrid compounds as potential multifunctional anti-Alzheimer's agents” (Bioorg Med Chem, 2019)
